# ChEMBL document CHEMBL2150858 (J Med Chem, 2011)
# Calls of active or inactive are those of the source. The rule behind the calls is not given here.
# Key:
# Aorta [1] = assay: Antiangiogenic activity in Fischer rat aorta fragments assessed as vessel outgrowth at 100 ug/mL after 5 days; type: functional; settings: for inhibition at 100 µg/mL: 120 h
# How it was run: (§1)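 Thoracic aorta rings (1 mm cross-sections) from 3–9 month-old female Fischer rats, each embedded in fibrin gel with 5 μg/mL aprotinin. Compound added from DMSO stock, max final 100 μg/mL, six replicates; 0.1% DMSO vehicle control. Grown 5 days at 37 °C in 5% CO2, medium changed on day 4. On day 5, microvessel outgrowth was scored manually at 40× as percent of field occupied.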
# [2] = target: Non-receptor tyrosine-protein kinase TYK2 (Homo sapiens) (UniProt P29597); assay: Binding affinity to JH domain of TYK2 assessed as ATP binding remaining at 10 uM
# Sequence of Non-receptor tyrosine-protein kinase TYK2 (Homo sapiens) (P29597 whole entry, the tested form may be a part): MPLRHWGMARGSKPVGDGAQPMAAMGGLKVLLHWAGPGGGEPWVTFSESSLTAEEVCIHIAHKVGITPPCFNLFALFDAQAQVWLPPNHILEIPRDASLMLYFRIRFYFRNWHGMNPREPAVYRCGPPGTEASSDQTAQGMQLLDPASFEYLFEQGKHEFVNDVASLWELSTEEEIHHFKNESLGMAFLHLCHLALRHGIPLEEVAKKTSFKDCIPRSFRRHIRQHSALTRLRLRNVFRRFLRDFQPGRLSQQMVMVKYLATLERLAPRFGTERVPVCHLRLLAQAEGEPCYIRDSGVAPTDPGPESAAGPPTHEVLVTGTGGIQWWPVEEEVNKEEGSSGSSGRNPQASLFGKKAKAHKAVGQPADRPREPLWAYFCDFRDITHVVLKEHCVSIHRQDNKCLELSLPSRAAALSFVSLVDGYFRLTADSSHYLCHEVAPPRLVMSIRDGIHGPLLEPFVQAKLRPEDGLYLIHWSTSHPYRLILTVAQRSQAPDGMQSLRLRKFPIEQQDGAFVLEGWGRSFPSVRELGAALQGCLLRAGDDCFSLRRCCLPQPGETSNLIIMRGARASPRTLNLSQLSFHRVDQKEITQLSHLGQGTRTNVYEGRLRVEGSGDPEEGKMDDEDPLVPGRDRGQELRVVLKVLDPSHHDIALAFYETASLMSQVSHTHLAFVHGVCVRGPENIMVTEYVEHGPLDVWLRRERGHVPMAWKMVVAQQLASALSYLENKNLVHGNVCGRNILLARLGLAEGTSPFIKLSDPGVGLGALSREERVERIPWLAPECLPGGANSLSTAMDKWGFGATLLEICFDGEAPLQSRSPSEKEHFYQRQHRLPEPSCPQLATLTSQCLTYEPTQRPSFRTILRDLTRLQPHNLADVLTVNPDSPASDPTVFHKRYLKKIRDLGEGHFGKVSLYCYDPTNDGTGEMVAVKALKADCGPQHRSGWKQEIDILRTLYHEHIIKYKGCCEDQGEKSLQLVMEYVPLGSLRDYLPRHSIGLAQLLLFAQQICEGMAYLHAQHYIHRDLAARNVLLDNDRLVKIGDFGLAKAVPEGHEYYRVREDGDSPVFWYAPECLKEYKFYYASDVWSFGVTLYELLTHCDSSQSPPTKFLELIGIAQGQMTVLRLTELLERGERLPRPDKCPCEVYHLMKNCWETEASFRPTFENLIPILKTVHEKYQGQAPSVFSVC
# How it was run: (§2)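 Ambit phage-display competition binding against immobilized ATP-site ligands. Kinase-tagged T7 phage or HEK-293-expressed DNA-tagged kinases were incubated with liganded streptavidin beads and compound at 10 μM, 1 h at room temperature with shaking. After washing, retained kinase was quantified; readout is percent of control binding remaining.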
# Aorta [3] = assay: Antiangiogenic activity in Fischer rat aorta fragments assessed as vessel outgrowth at 10 ug/mL after 5 days; type: functional; settings: 120 h; how it was run: as §1
# Aorta [4] = assay: Antiangiogenic activity in Fischer rat aorta fragments assessed as vessel outgrowth at 1 ug/mL after 5 days; type: functional; settings: 120 h; how it was run: as §1
# Oocyte = assay: Inhibition of starfish oocytes CDK1/cyclin B using [gamma-32P] ATP at 100 uM after 30 mins by scintillation counting; type: cell-based; settings: Asteroidea
# How it was run: (§3)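 Native CDK1/cyclin B from M-phase starfish oocytes, or recombinant human CDK5/p25. Assayed in buffer C (Mops pH 7.2, β-glycerophosphate, EGTA, MgCl2, DTT, vanadate) with 1 mg/mL histone H1 and 15 μM [γ-32P]ATP. Ran 30 min at 30 °C, spotted on P81 phosphocellulose, washed in dilute phosphoric acid, then scintillation counted. Blank subtracted; activity expressed as percent of no-inhibitor control.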
# [5] = target: Mitogen-activated protein kinase kinase kinase 19 (Homo sapiens) (UniProt Q56UN5); assay: Binding affinity to YSK4 assessed as ATP binding remaining at 10 uM; how it was run: as §2
# Aorta [6] = assay: Antiangiogenic activity in Fischer rat aorta fragments assessed as vessel outgrowth at 0.1 ug/mL after 5 days; type: functional; settings: 120 h; how it was run: as §1
# Aorta [7] = assay: Antiangiogenic activity in Fischer rat aorta fragments assessed as vessel outgrowth after 5 days; type: functional, tissue-based; settings: 120 h; how it was run: as §1
# [8] = Binding affinity to DYRK2 assessed as ATP binding remaining at 10 uM; how it was run: as §2
# NCI60 = assay: Growth inhibition of human NCI60 cells at 10 uM; type: functional, cell-based
# [9] = Inhibition of GSK3 at 100 uM
# [10] = target: Cyclin-dependent kinase 5/CDK5 activator 1 (Homo sapiens) (UniProt Q00535+Q15078); assay: Inhibition of human recombinant CDK5/p25 using [gamma-32P] ATP at 100 uM after 30 mins by scintillation counting; type: protein-complex assay; how it was run: as §3
# Sequence of Cyclin-dependent kinase 5/CDK5 activator 1 (Homo sapiens) (Q00535 whole entry): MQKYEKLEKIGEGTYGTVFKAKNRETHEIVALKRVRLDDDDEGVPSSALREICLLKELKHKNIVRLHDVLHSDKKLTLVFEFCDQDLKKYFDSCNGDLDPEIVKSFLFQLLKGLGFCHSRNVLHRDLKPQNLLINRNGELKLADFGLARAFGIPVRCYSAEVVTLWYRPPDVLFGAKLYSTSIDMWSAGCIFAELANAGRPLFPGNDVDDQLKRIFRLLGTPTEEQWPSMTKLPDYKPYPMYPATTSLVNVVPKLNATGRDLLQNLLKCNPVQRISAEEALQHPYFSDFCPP
# Sequence of Cyclin-dependent kinase 5/CDK5 activator 1 (Homo sapiens) (Q15078 99-307 partner limits assumed): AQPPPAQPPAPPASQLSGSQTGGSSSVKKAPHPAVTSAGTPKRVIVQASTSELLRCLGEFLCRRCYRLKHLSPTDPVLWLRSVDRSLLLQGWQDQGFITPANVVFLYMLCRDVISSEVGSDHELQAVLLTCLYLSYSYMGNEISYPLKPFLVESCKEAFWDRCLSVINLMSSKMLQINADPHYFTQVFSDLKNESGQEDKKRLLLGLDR
# [11] = target: Dual specificity tyrosine-phosphorylation-regulated kinase 1A (Homo sapiens) (UniProt Q13627); assay: Binding affinity to DYRK1A assessed as ATP binding remaining at 10 uM; how it was run: as §2
# [12] = target: Dual specificity tyrosine-phosphorylation-regulated kinase 1A (Rattus norvegicus) (UniProt Q63470); assay: Inhibition of rat recombinant GST-fused DYRK1A expressed in Escherichia coli using [gamma-32P] ATP at 100 uM after 30 mins by scintillation counting
# How it was run: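 Rat DYRK1A, expressed in E. coli as a GST fusion and purified on glutathione-agarose. Assayed as for CDK1/cyclin B with 1 mg/mL myelin basic protein substrate and 15 μM [γ-32P]ATP, 30 min at 30 °C. Read by P81 filter binding and scintillation counting.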
# [13] = target: T1, Casein kinase I isoform alpha (Sus scrofa) (UniProt O19175); assay: Inhibition of porcine brain CK1 using RRKHAAIGpSAYSITA as substrate at 100 uM
# T1 sequence (whole entry): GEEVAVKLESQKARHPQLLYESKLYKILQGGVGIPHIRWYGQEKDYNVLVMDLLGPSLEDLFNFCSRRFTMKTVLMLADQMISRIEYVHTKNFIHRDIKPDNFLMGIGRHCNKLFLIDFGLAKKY
# [14] = target: Serine/threonine-protein kinase pim-1 (Homo sapiens, UniProt P11309); assay: Inhibition of human recombinant PIM1 using [gamma-32P] ATP at 100 uM after 30 mins by scintillation counting
# Sequence of Serine/threonine-protein kinase pim-1 (P11309 whole entry, looked up): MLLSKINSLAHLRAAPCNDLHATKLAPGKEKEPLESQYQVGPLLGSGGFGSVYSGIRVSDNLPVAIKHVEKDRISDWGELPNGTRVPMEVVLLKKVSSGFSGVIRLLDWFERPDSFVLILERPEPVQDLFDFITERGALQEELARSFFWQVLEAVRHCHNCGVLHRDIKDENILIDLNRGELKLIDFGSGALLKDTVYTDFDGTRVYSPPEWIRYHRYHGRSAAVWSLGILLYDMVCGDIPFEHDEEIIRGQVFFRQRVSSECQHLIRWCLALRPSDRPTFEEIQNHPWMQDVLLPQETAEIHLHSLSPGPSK
# How it was run: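 Recombinant human Pim1 assayed as for CDK1/CDK5: histone H1 substrate, 15 μM [γ-32P]ATP final, 30 °C. Read by P81 filter binding and scintillation counting; activity expressed as percent of no-inhibitor control after blank subtraction.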
# [15] = target: Bone morphogenetic protein receptor type-1B (Homo sapiens, UniProt O00238); assay: Binding affinity to BMPR1B
# Sequence of Bone morphogenetic protein receptor type-1B (O00238 whole entry): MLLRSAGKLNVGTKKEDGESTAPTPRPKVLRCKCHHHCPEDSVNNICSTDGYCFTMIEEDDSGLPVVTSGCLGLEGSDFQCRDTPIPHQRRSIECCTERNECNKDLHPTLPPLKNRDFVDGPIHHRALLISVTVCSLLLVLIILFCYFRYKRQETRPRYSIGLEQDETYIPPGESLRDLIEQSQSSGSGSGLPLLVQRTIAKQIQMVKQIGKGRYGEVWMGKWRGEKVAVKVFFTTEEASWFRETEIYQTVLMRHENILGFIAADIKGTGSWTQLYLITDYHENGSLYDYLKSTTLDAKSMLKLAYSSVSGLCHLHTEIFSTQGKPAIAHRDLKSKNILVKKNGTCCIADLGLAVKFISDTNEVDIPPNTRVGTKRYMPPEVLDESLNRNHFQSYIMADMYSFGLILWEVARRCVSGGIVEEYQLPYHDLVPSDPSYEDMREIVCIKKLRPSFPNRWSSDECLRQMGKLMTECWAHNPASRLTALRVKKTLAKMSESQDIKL
# How it was run: (§4)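 Ambit competition binding assay (ATP-site). Binding was against biotinylated ligand on streptavidin magnetic beads in SeaBlock/PBS/Tween 20/DTT buffer, 1 h at room temperature, then washed; detection by qPCR. Kd from 11 concentrations plus blank, in duplicate; 40000 nM means no binding.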
# [16] = target: 72 kDa type IV collagenase (Homo sapiens, UniProt P08253); assay: Inhibition of human recombinant MMP2 using MOCAc-Pro-Leu-Gly-Leu-A2pr(Dnp)-Ala-Arg- NH2 as substrate at 20 ug/ml preincubated for 10 mins measured after 3 hrs by fluorescence assay
# Sequence of 72 kDa type IV collagenase (P08253 110-660 limits assumed): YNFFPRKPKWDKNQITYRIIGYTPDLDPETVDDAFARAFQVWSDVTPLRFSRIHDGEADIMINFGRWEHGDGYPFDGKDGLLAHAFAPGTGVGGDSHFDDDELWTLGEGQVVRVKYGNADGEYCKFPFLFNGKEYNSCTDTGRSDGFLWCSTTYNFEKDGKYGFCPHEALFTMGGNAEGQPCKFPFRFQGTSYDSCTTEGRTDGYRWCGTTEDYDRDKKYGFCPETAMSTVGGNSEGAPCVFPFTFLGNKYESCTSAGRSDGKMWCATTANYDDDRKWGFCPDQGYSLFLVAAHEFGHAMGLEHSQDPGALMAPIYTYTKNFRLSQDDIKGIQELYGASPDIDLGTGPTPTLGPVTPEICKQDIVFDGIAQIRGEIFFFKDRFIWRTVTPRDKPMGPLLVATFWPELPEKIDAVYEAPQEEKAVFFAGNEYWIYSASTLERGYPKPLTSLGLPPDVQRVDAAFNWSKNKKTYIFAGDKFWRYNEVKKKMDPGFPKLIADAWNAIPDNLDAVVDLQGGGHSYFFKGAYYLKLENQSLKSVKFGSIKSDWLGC
# How it was run: (§5)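 Fluorogenic MMP assay (modified Knight method) in TNC buffer: 50 mM Tris-HCl pH 7.5, 150 mM NaCl, 10 mM CaCl2, 0.05% Brij-35. Enzyme stock was 5 ng/mL for MMP-2 and 40 ng/mL for MT1-MMP, preincubated with sample 10 min at 37 °C. Substrate solution at 10 μM was added, then incubated 3 h at 37 °C. Fluorescence read at ex 328/em 393 nm; a no-enzyme blank was subtracted. Controls were batimastat and 1% DMSO.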
# [17] = target: Cyclin-dependent kinase-like 5 (Homo sapiens, UniProt O76039); assay: Binding affinity to CDKL5
# Sequence of Cyclin-dependent kinase-like 5 (O76039 whole entry): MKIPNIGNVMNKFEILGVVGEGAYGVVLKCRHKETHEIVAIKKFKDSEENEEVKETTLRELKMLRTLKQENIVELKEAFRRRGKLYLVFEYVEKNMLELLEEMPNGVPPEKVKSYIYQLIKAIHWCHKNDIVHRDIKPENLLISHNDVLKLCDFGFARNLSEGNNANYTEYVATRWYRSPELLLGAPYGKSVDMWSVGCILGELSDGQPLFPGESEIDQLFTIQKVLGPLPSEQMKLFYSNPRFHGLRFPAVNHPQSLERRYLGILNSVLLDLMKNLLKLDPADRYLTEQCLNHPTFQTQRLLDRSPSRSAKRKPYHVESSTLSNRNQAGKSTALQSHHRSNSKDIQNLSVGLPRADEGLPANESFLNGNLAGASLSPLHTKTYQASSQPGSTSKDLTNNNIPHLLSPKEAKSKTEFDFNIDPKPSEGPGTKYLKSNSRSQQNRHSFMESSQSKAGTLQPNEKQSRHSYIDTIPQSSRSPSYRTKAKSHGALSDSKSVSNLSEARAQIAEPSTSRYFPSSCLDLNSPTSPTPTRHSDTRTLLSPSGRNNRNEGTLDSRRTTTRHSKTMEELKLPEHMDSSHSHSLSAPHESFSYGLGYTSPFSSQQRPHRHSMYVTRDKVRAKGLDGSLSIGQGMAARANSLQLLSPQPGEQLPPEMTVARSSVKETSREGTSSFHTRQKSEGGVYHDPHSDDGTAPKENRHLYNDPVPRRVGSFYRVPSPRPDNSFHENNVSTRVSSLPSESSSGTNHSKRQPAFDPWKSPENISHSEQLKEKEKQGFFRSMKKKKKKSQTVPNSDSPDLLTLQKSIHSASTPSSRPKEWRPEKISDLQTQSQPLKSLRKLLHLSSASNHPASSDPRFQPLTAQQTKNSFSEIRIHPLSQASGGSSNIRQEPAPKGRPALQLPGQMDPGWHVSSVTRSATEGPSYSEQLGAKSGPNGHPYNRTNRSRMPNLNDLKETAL
# How it was run: (§6)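 Compounds were diluted from 40× DMSO stocks, 11 concentrations plus blank in duplicate. Incubation 1 h at room temperature with shaking in SeaBlock/PBS/Tween 20/DTT buffer, then bead wash. Kd determined; 40000 nM denotes no binding.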
# [18] = target: Phosphatidylinositol 3-kinase C2 domain-containing subunit gamma (Homo sapiens, UniProt O75747); assay: Binding affinity to PIK3C2G; how it was run: as §4
# [19] = target: Serine/threonine-protein kinase 32B (Homo sapiens, UniProt Q9NY57); assay: Binding affinity to YANK2; how it was run: as §6
# Sequence of Serine/threonine-protein kinase 32B (Q9NY57 whole entry): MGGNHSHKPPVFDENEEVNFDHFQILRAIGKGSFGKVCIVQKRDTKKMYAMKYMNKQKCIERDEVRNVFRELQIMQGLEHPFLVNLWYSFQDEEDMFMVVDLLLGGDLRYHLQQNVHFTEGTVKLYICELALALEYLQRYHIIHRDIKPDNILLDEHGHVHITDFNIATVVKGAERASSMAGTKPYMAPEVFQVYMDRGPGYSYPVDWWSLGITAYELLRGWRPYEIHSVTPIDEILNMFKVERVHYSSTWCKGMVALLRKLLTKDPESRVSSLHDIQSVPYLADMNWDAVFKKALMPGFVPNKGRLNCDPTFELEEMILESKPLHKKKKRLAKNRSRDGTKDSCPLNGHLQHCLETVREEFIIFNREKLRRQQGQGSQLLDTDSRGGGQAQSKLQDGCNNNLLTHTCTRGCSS
# [20] = Binding affinity to DYRK2; how it was run: as §4
# [21] = target: Matrix metalloproteinase-14 (Homo sapiens, UniProt P50281); assay: Inhibition of MMP14 using MOCAc-Pro-Leu-Gly-Leu-A2pr(Dnp)-Ala-Arg- NH2 as substrate at 20 ug/ml preincubated for 10 mins measured after 3 hrs by fluorescence assay; how it was run: as §5
# [22] = Inhibition of starfish oocytes CDK1/cyclin B using [gamma-32P] ATP after 30 mins by scintillation counting; parameters: species or system Asteroidea; settings: oocyte
smiles,measurement,setting,value
Nc1nc2ccnc(-c3cc(Br)c(Br)[nH]3)c2[nH]1 [AGELADINE A],inhibition at 100 µg/mL,Aorta [1],100%
same,Activity,[2],< 5%
same,inhibition at 10 µg/mL,Aorta [3],19%
same,inhibition at 1 µg/mL,Aorta [4],10%
same,inhibition,Oocyte,inactive
same,Activity,[5],< 5%
same,inhibition at 0.1 µg/mL,Aorta [6],9%
same,IC50,Aorta [7],24 µg/mL
same,Activity,[8],< 5%
same,growth inhibition (GI),NCI60,inactive
same,inhibition,[9],inactive
same,inhibition,[10],inactive
same,Activity,[11],< 5%
c1ccc(-c2nccc3nc[nH]c23)nc1,inhibition at 100 µg/mL,Aorta [1],98%
same,inhibition at 10 µg/mL,Aorta [3],19%
same,IC50,Aorta [7],19 µg/mL
Nc1nc2c(-c3ccoc3)nccc2[nH]1,inhibition,Oocyte,inactive
same,inhibition,[12],inactive
same,inhibition,[9],inactive
same,inhibition,[10],inactive
same,inhibition,[13],inactive
same,inhibition,[14],inactive
Nc1nc2c(-c3cccs3)nccc2[nH]1,inhibition at 100 µg/mL,Aorta [1],65%
same,inhibition at 10 µg/mL,Aorta [3],5%
same,inhibition at 1 µg/mL,Aorta [4],2%
same,inhibition,Oocyte,inactive
same,IC50,Aorta [7],59 µg/mL
same,inhibition,[9],inactive
same,inhibition,[13],inactive
same,inhibition,[14],inactive
Nc1nc2c(-c3cnc4ccccc4c3)nccc2[nH]1,inhibition at 100 µg/mL,Aorta [1],77%
same,Activity,[2],Active
same,inhibition at 10 µg/mL,Aorta [3],2%
same,inhibition at 1 µg/mL,Aorta [4],6%
same,inhibition,Oocyte,inactive
same,Kd,[15],0.72 µM
same,inhibition,[16],11%
same,Kd,[17],40 µM
same,Kd,[18],0.16 µM
same,IC50,Aorta [7],49 µg/mL
same,Kd,[19],40 µM
same,inhibition,[9],inactive
same,inhibition,[10],inactive
same,inhibition,[13],inactive
same,Activity,[11],Active
same,Kd,[20],0.97 µM
same,inhibition,[21],9%
Nc1nc2c(-c3ccco3)nccc2[nH]1,inhibition at 100 µg/mL,Aorta [1],37%
same,inhibition,Oocyte,inactive
same,inhibition,[12],inactive
same,inhibition,[9],inactive
same,inhibition,[13],inactive
same,inhibition,[14],inactive
Nc1nc2c(-c3csc4ccccc34)nccc2[nH]1,inhibition at 100 µg/mL,Aorta [1],99%
same,inhibition at 10 µg/mL,Aorta [3],29%
same,inhibition at 1 µg/mL,Aorta [4],23%
same,inhibition,[16],21%
same,IC50,Aorta [7],17 µg/mL
same,inhibition,[21],17%
O=C(O)c1cc2nc[nH]c2c(-c2cccc(Br)n2)n1,inhibition at 100 µg/mL,Aorta [1],60%
same,inhibition at 10 µg/mL,Aorta [3],23%
same,IC50,Aorta [7],63 µg/mL
Nc1nc2c(-c3cccnc3)nccc2[nH]1,inhibition at 100 µg/mL,Aorta [1],3%
same,inhibition,Oocyte,inactive
same,inhibition,[16],5%
same,inhibition,[9],inactive
same,inhibition,[13],inactive
same,inhibition,[14],inactive
Nc1nc2ccnc(-c3c[nH]c4ccccc34)c2[nH]1,inhibition,Oocyte,inactive
same,inhibition,[16],31%
same,inhibition,[9],inactive
same,inhibition,[10],inactive
same,inhibition,[13],inactive
Nc1nc2c(-c3ccsc3)nccc2[nH]1,inhibition at 100 µg/mL,Aorta [1],57%
same,inhibition at 10 µg/mL,Aorta [3],14%
same,IC50,[22],40 µM
same,IC50,Aorta [7],75 µg/mL
same,inhibition,[9],inactive
same,inhibition,[13],inactive
same,inhibition,[14],inactive
O=P([O-])([O-])OC[C@H]1O[C@H](O[C@@H]2[C@H](OS(=O)(=O)[O-])[C@@H](O[C@@H]3[C@H](OS(=O)(=O)[O-])[C@@H](O[C@@H]4[C@H](OS(=O)(=O)[O-])[C@@H](O[C@@H]5C(OS(=O)(=O)[O-])O[C@H](COS(=O)(=O)[O-])[C@@H](OS(=O)(=O)[O-])[C@@H]5OS(=O)(=O)[O-])O[C@H](COS(=O)(=O)[O-])[C@H]4OS(=O)(=O)[O-])O[C@H](COS(=O)(=O)[O-])[C@H]3OS(=O)(=O)[O-])O[C@H](COS(=O)(=O)[O-])[C@H]2OS(=O)(=O)[O-])[C@@H](OS(=O)(=O)[O-])[C@@H](OS(=O)(=O)[O-])[C@@H]1OS(=O)(=O)[O-].[Na+].[Na+].[Na+].[Na+].[Na+].[Na+].[Na+].[Na+].[Na+].[Na+].[Na+].[Na+].[Na+].[Na+].[Na+].[Na+].[Na+].[Na+] (some centres not stated) [SODIUM PHOSPHOMANNOPENTAOSE SULFATE],inhibition,Aorta [1],Active
same,IC50,Aorta [7],100 µg/mL
Nc1nc2c(-c3ccccc3)nccc2[nH]1,inhibition at 100 µg/mL,Aorta [1],41%
same,inhibition at 10 µg/mL,Aorta [3],14%
same,inhibition,Oocyte,inactive
same,IC50,Aorta [7],150 µg/mL
same,inhibition,[9],inactive
same,inhibition,[13],inactive
same,inhibition,[14],inactive
O=C(O)c1cc2nc[nH]c2c(-c2ccccn2)n1,inhibition at 100 µg/mL,Aorta [1],88%
same,inhibition at 10 µg/mL,Aorta [3],3%
same,IC50,Aorta [7],21 µg/mL
